ChEMBL document CHEMBL4673342, “Lipid-Lowering Activities of Cucurbitacins Isolated from Trichosanthes cucumeroides and Their Synthetic Derivatives” (2020)
Calls of active or inactive are those of the source. The rule behind the calls is not given here.

test system: HepG2; assay: Induction of […] uptake in human HepG2 cells at 5 uM by DIL probe based fluorescence assay; type: functional, cell-based
Method in brief: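 HepG2 cells (passages 4–11) in DMEM/10% FBS were treated with DMSO or compound at 5 µM, then given DiI-labelled human plasma LDL (20 µg/mL) for 3 h at 37 °C in the dark. After ice-cold PBS/0.4% albumin rinses, cell-bound dye was extracted with isopropanol and fluorescence read at 520–578 nm. Uptake rate is relative to DMSO. Positive control nagilactone B at 5 µM; n = 3.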

Structure (SMILES)	Activity
CC(C)(O)/C=C/C(=O)[C@](C)(O)[C@H]1[C@H](O)C[C@@]2(C)[C@@H]3CC=C4[C@@H](C=C(O)C(=O)C4(C)C)[C@]3(C)C(=O)C[C@]12C	Active
CC(=O)OC(C)(C)/C=C/C(=O)[C@](C)(O)[C@H]1[C@H](OC(=O)c2ccccc2)C[C@@]2(C)[C@@H]3CC=C4[C@@H](C[C@H](OC(=O)c5ccccc5)C(=O)C4(C)C)[C@]3(C)C(=O)C[C@]12C	inactive
CO[C@@H](CC(=O)[C@](C)(O)[C@H]1[C@H](O)C[C@@]2(C)[C@@H]3CC=C4[C@@H](C[C@H](O)C(=O)C4(C)C)[C@]3(C)C(=O)C[C@]12C)C(C)(C)O	Active
CC(=O)O[C@H]1C(=O)C[C@@H]2C(=CC[C@@H]3[C@@]2(C)C(=O)C[C@]2(C)[C@@H]([C@@](C)(O)C(=O)CCC(C)(C)OC(C)=O)[C@H](O)C[C@@]32C)C1(C)C	inactive
CC(=O)OC(C)(C)[C@H](O)CC(=O)[C@](C)(O)[C@H]1[C@H](O)C[C@@]2(C)[C@@H]3[C@@H](O)C=C4[C@@H](CC(=O)[C@@H](O)C4(C)C)[C@]3(C)C(=O)C[C@]12C	Active
CC(=O)OC(C)(C)CCC(=O)[C@](C)(O)[C@H]1[C@H](OC(=O)c2ccccc2)C[C@@]2(C)[C@@H]3CC=C4[C@@H](C[C@H](OC(=O)c5ccccc5)C(=O)C4(C)C)[C@]3(C)C(=O)C[C@]12C	inactive
CC(=O)OC(C)(C)CCC(=O)[C@](C)(O)[C@H]1[C@H](O)C[C@@]2(C)[C@@H]3CC=C4[C@@H](CC(=O)OC4(C)C)[C@]3(C)C(=O)C[C@]12C	Active
CC(=O)O[C@@H]1C[C@@]2(C)[C@@H]3CC=C4[C@@H](CC(=O)[C@H](OC(C)=O)C4(C)C)[C@]3(C)C(=O)C[C@]2(C)[C@H]1[C@@](C)(O)C(=O)/C=C/C(C)(C)OC(C)=O	inactive
CC(=O)OC(C)(C)/C=C/C(=O)[C@](C)(O)[C@H]1[C@H](O)C[C@@]2(C)[C@@H]3[C@@H](O)C=C4[C@@H](CC(=O)[C@H](O)C4(C)C)[C@]3(C)C(=O)C[C@]12C	Active
CC(=O)OC(C)(C)CCC(=O)[C@](C)(O)[C@H]1[C@H](O)C[C@@]2(C)[C@@H]3[C@@H](O)C=C4[C@@H](CC(=O)[C@@H](O)C4(C)C)[C@]3(C)C(=O)C[C@]12C	Active
CC(C)(O)CCC(=O)[C@](C)(O)[C@H]1[C@H](O)C[C@@]2(C)[C@@H]3CC=C4[C@@H](C[C@H](O)C(=O)C4(C)C)[C@]3(C)C(=O)C[C@]12C	Active
CC(=O)OC(C)(C)/C=C/C(=O)[C@](C)(O)[C@H]1[C@H](O)C[C@@]2(C)[C@@H]3CC=C4[C@@H](CC(=O)[C@H](O)C4(C)C)[C@]3(C)C(=O)C[C@]12C	Active
CO[C@H](CC(=O)[C@](C)(O)[C@H]1[C@H](O)C[C@@]2(C)[C@@H]3CC=C4[C@@H](C[C@H](O)C(=O)C4(C)C)[C@]3(C)C(=O)C[C@]12C)C(C)(C)O	Active
CC(=O)OC(C)(C)CCC(=O)[C@](C)(O)[C@H]1[C@H](O)C[C@@]2(C)[C@@H]3CC=C4[C@@H](C[C@H](OC5O[C@H](CO)[C@@H](O)[C@H](O)[C@H]5C)C(=O)C4(C)C)[C@]3(C)C(=O)C[C@]12C (stereo not given in full)	Active
CC(=O)OC(C)(C)/C=C/C(=O)[C@](C)(O)[C@H]1[C@H](O)C[C@@]2(C)[C@@H]3[C@@H](O)C=C4[C@@H](C[C@H](O)C(=O)C4(C)C)[C@]3(C)C(=O)C[C@]12C	Active
CC(=O)OC(C)(C)CCC(=O)[C@](C)(O)[C@H]1[C@H](O)C[C@@]2(C)[C@@H]3CC=C4[C@@H](C[C@H](OC(=O)c5ccccc5)C(=O)C4(C)C)[C@]3(C)C(=O)C[C@]12C	inactive
CC1(C)C(=O)[C@@H](O)C[C@@H]2C1=CC[C@@H]1[C@@]2(C)C(=O)C[C@]2(C)[C@@H]([C@@](C)(O)C(=O)C[C@@H](O)C(C)(C)O)[C@H](O)C[C@@]12C	Active
CC(=O)OC(C)(C)CCC(=O)[C@](C)(O)[C@H]1C(=O)C[C@@]2(C)[C@@H]3CC=C4[C@@H](C[C@H](O)C(=O)C4(C)C)[C@]3(C)C(=O)C[C@]12C	inactive
CC(=O)OC(C)(C)CCC(=O)[C@](C)(O)[C@H]1[C@H](O)C[C@@]2(C)[C@@H]3CC=C4[C@@H](C[C@H](OC(=O)CCC(=O)O)C(=O)C4(C)C)[C@]3(C)C(=O)C[C@]12C	inactive
CC(C)(O)CCC(=O)[C@](C)(O)[C@H]1[C@H](O)C[C@@]2(C)[C@@H]3CC=C4[C@@H](C=C(O)C(=O)C4(C)C)[C@]3(C)C(=O)C[C@]12C	Active
CC(C)(O)/C=C/C(=O)[C@](C)(O)[C@H]1[C@H](O)C[C@@]2(C)[C@@H]3CC=C4[C@@H](CC(O)C(=O)C4(C)C)[C@]3(C)C(=O)C[C@]12C (stereo not given in full)	Active
CC(=O)OC(C)(C)/C=C/C(=O)[C@](C)(O)[C@H]1[C@H](O)C[C@@]2(C)[C@@H]3CC=C4[C@@H](C[C@H](OC5O[C@H](CO)[C@@H](O)[C@H](O)[C@H]5C)C(=O)C4(C)C)[C@]3(C)C(=O)C[C@]12C (stereo not given in full)	Active
CC(=O)O[C@@H]1C[C@@]2(C)[C@@H]3CC=C4[C@@H](CC(=O)[C@H](O)C4(C)C)[C@]3(C)C(=O)C[C@]2(C)[C@H]1[C@@](C)(O)C(=O)CCC(C)(C)OC(C)=O	inactive

Structure (SMILES)	Activity
CC(=O)O[C@@H]1C[C@@]2(C)[C@@H]3CC=C4[C@@H](CC(=O)[C@H](OC(C)=O)C4(C)C)[C@]3(C)C(=O)C[C@]2(C)[C@H]1[C@@](C)(O)C(=O)CCC(C)(C)OC(C)=O	inactive
CC(=O)O[C@H]1C[C@@H]2C(=CC[C@@H]3[C@@]2(C)C(=O)C[C@]2(C)[C@@H]([C@@](C)(O)C(=O)/C=C/C(C)(C)OC(C)=O)[C@H](OC(=O)O)C[C@@]32C)C(C)(C)C1=O	inactive
CC(=O)OC(C)(C)CCC(=O)[C@](C)(O)[C@H]1[C@H](O)C[C@@]2(C)[C@@H]3CC=C4[C@@H](C[C@H](O)C(=O)C4(C)C)[C@]3(C)C(=O)C[C@]12C	Active
CC(=O)OC(C)(C)/C=C/C(=O)[C@](C)(O)[C@H]1[C@H](O)C[C@@]2(C)[C@@H]3CC=C4[C@@H](C[C@H](OC(=O)c5ccccc5)C(=O)C4(C)C)[C@]3(C)C(=O)C[C@]12C	inactive
CC(=O)OC(C)(C)/C=C/C(=O)[C@](C)(O)[C@H]1C(=O)C[C@@]2(C)[C@@H]3CC=C4[C@@H](CC(=O)C(=O)C4(C)C)[C@]3(C)C(=O)C[C@]12C	inactive
CC(=O)OC(C)(C)CCC(=O)[C@](C)(O)[C@H]1[C@H](O)C[C@@]2(C)[C@@H]3CC=C(C(C)(C)O)[C@@H](CC(=O)O)[C@]3(C)C(=O)C[C@]12C	Active
CC1(C)C(=O)[C@@H](O)C[C@@H]2C1=C[C@H](O)[C@@H]1[C@@]2(C)C(=O)C[C@]2(C)[C@@H](C=O)[C@H](O)C[C@@]12C	Active
CC(=O)OC(C)(C)CCC(=O)[C@](C)(O)[C@H]1[C@H](O)C[C@@]2(C)[C@@H]3[C@@H](O)C=C4[C@@H](C[C@H](O)C(=O)C4(C)C)[C@]3(C)C(=O)C[C@]12C	Active
CC(=O)OC(C)(C)CCC(=O)[C@](C)(O)[C@H]1[C@H](O)C[C@@]2(C)[C@@H]3[C@@H](O)C=C4[C@@H](CC(=O)[C@H](O)C4(C)C)[C@]3(C)C(=O)C[C@]12C	Active
CC(=O)OC(C)(C)CCC(=O)[C@](C)(O)[C@H]1C(=O)C[C@@]2(C)[C@@H]3CC=C4[C@@H](CC(=O)C(=O)C4(C)C)[C@]3(C)C(=O)C[C@]12C	inactive
CC(=O)OC(C)(C)/C=C/C(=O)[C@](C)(O)[C@H]1[C@H](O)C[C@@]2(C)[C@@H]3CC=C4[C@@H](C[C@H](O)C(=O)C4(C)C)[C@]3(C)C(=O)C[C@]12C	Active
CC(C)(O)/C=C/C(=O)[C@](C)(O)[C@H]1[C@H](O)C[C@@]2(C)[C@@H]3CC=C4[C@@H](C[C@H](O)[C@@H](O)C4(C)C)[C@]3(C)C(=O)C[C@]12C	Active
CC(=O)OC(C)(C)/C=C/C(=O)[C@](C)(O)[C@H]1C(=O)C[C@@]2(C)[C@@H]3CC=C4[C@@H](C[C@H](O)C(=O)C4(C)C)[C@]3(C)C(=O)C[C@]12C	inactive
CC(=O)OC1C[C@@H]2C(=CC(=O)[C@@H]3[C@@]2(C)C(=O)C[C@]2(C)[C@@H]([C@@](C)(O)C(=O)CCC(C)(C)OC(C)=O)[C@H](OC(C)=O)C[C@@]32C)C(C)(C)C1O (stereo not given in full)	Active
CC(=O)O[C@H]1C[C@@H]2C(=CC(=O)[C@@H]3[C@@]2(C)C(=O)C[C@]2(C)[C@@H]([C@@](C)(O)C(=O)/C=C/C(C)(C)OC(C)=O)[C@H](OC(=O)O)C[C@@]32C)C(C)(C)C1=O	Active
CC(=O)O[C@H]1C[C@@H]2C(=CC[C@@H]3[C@@]2(C)C(=O)C[C@]2(C)[C@@H]([C@@](C)(O)C(=O)/C=C/C(C)(C)OC(C)=O)[C@H](O)C[C@@]32C)C(C)(C)C1=O	inactive
CC(=O)O[C@@H]1C[C@@]2(C)[C@@H]3CC=C4[C@@H](CC(=O)[C@H](O)C4(C)C)[C@]3(C)C(=O)C[C@]2(C)[C@H]1[C@@](C)(O)C(=O)/C=C/C(C)(C)OC(C)=O	inactive
CCC(=O)O[C@H]1C[C@@H]2C(=CC[C@@H]3[C@@]2(C)C(=O)C[C@]2(C)[C@@H]([C@@](C)(O)C(=O)CCC(C)(C)OC(C)=O)[C@H](OC(=O)CC)C[C@@]32C)C(C)(C)C1=O	inactive
CC(=O)O[C@H]1C[C@@H]2C(=CC[C@@H]3[C@@]2(C)C(=O)C[C@]2(C)[C@@H]([C@@](C)(O)C(=O)CCC(C)(C)OC(C)=O)[C@H](OC(C)=O)C[C@@]32C)C(C)(C)C1=O	inactive
CC(=O)O[C@@H]1C[C@@]2(C)[C@@H]3CC=C4[C@@H](C[C@H](O)C(=O)C4(C)C)[C@]3(C)C(=O)C[C@]2(C)[C@H]1[C@@](C)(O)C(=O)/C=C/C(C)(C)OC(C)=O	inactive
CC(=O)OC(C)(C)[C@@H](O)CC(=O)[C@](C)(O)[C@H]1[C@H](O)C[C@@]2(C)[C@@H]3[C@@H](O)C=C4[C@@H](CC(=O)[C@@H](O)C4(C)C)[C@]3(C)C(=O)C[C@]12C	Active
CC(=O)OC(C)(C)CCC(=O)[C@](C)(O)[C@H]1[C@H](O)C[C@@]2(C)[C@@H]3CC=C(C(C)(C)C(=O)O)[C@@H](CC(=O)O)[C@]3(C)C(=O)C[C@]12C	Active
